# Assay results from PubChem BioAssay AID540295 (The Scripps Research Institute Molecular Screening Center, 2011).
# Out of some 360,000 compounds screened, about 1,700 (0.47%) were called active.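 Rule for the calls: active = inhibition above its plate's cutoff, the mean of tested wells on that plate plus 3 SD (cut at about 29% in these data); inactive = the rest.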 For the sample, actives were picked, then their nearest neighbours and some compounds at random.
# Target: Melanocortin receptor 4 (Homo sapiens) (UniProt P32245)
# Assay: blockers of MC4R Gs-cAMP response – cell-based, TR-FRET, antagonist arm of biased-ligand search, primary screen (AID 540295);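 note: 0% = Melanotan II alone and 100% = Melanotan II plus saturating MCL0020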
# Settings: MC4R-expressing cells, MTII-stimulated cAMP, LANCE TR-FRET; at 6.5 µM; stronger effect = higher value
# In short: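 System – human MC4R-expressing U2OS cells · Also added – Melanotan II · Dosing – one concentration, 6.5 µM nominal · Timing – 30-min compound, 1-h challenge, 1-h detection, room temperature · Measured by – Eu-cAMP/anti-cAMP TR-FRET, emission 671 nm · Replicates – singlicate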
# Chain of Melanocortin receptor 4 (Homo sapiens) (P32245 whole entry, looked up): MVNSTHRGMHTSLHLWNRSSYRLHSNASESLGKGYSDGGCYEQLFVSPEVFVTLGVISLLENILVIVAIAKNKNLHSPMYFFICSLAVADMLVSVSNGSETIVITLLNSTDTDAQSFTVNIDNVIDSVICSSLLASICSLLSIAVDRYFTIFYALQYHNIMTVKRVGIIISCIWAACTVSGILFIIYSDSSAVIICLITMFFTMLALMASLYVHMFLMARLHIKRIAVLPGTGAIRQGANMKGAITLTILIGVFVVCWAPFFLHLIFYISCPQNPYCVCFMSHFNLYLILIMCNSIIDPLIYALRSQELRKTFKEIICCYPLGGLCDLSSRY
row,Structure (SMILES),inhibition
1,O=NN(CCCl)C(=O)NCCc1cccc[n+]1[O-],7.72% (inactive)
2,Cc1oc2cc(Br)c(O)c(Br)c2c1C(=O)c1ccccc1,0.99% (inactive)
3,O=C(COC(=O)Cn1cnc2ccccc2c1=O)NCc1ccccc1Cl,10.8% (inactive)
4,COc1ccc(CCN=C2SCC(=O)N2C)cc1OC,10.4% (inactive)
5,O=C(Nc1cc(C(F)(F)F)ccc1Cl)c1cc2nc3c(c(C(F)(F)F)n2n1)CCCC3,2.12% (inactive)
6,CC(=O)NC12CC3CC(C1)CC(C(=O)N1CCN(C(=O)c4ccco4)CC1)(C3)C2,-0.56% (inactive)
7,Cc1ccc(S(=O)(=O)CCC(=O)OCC(=O)N(C)Cc2ccccc2)cc1,33.6% (active)
8,Cc1ccc2c(c1)C1CN(C)CCC1N2S(=O)(=O)c1ccc(Oc2ccc([N+](=O)[O-])cc2)cc1 (configuration not stated),2.73% (inactive)
9,CC(=O)Nc1cccc(-c2cc(NC(C)=O)c3ncc(-c4ccccc4)n3c2)c1,9.96% (inactive)
10,NC(=O)c1ccc(NC(=O)COC(=O)C(Cc2ccccc2)NC(=O)c2ccccc2)cc1 (configuration not stated),11% (inactive)
11,Cc1ccc(S(=O)(=O)NC(C(=O)N2CCOCCOCCOCCOCC2)c2ccccc2)cc1 (configuration not stated),-0.07% (inactive)
12,O=C(COC(=O)Cn1cnc2ccccc2c1=O)NCC12CC3CC(CC(C3)C1)C2,29.2% (active)
13,Cc1ccc(SC(CC(=O)c2ccc(C(C)(C)C)cc2)C(=O)O)cc1 (configuration not stated),31.2% (active)
14,Cc1cc(=O)oc2cc(NC(=O)C3CC(=O)N(Cc4ccccc4)C3)ccc12 (configuration not stated),15.7% (inactive)
15,CCOCc1nnc(NC(=O)CCS(=O)(=O)Cc2ccccc2)s1,4.21% (inactive)
16,COc1ccc2sc(-c3ccc(S(C)(=O)=O)cc3)c(-c3ccc(C(N)=O)cc3)c2c1,35.3% (active)
17,[O-][n+]1onc2c1CCc1[nH]c(-c3ccccc3)nc1-2,2.02% (inactive)
18,Cc1ccc(S(=O)(=O)CCC(=O)OCC(=O)N(C)C2CCS(=O)(=O)C2)cc1 (configuration not stated),0.56% (inactive)
19,Cc1ccc(Sc2cc(C(=O)c3ccccc3C(=O)O)ccc2[N+](=O)[O-])cc1,-7.09% (inactive)

row,Structure (SMILES),inhibition
1,O=C(NCc1ccccc1)C1=C[C@@H](c2ccccc2)C[C@@H](OCCCCO)O1,-12.3% (inactive)
2,COc1ccc(-n2nc(C(=O)Nc3cc(OC)c(OC)c(OC)c3)c3ccccc3c2=O)c(OC)c1,31.6% (active)
3,CC(CCc1ccccc1)NC(=O)c1cnc(Cl)c(Cl)c1 (configuration not stated),9.38% (inactive)
4,COc1ccc(Cc2cc(-c3ccc(F)cc3)n[nH]c2=O)cc1,9.23% (inactive)
5,CCCCCOC(=O)C1=C(C)Nc2nnnn2C1c1ccc(OC)c(OC)c1OC (configuration not stated),12.4% (inactive)
6,COc1ccc(-n2nc(C(=O)NCC(=O)N3CCN(c4ccccc4OC)CC3)c3ccccc3c2=O)c(OC)c1,1.93% (inactive)
7,O=C1C(Cl)=C(Oc2ccccc2)C(=O)c2ccccc21,93.5% (active)
8,COC(=O)c1c(NC(=O)CCN2CCOCC2)sc2c1CCCC2,-12.7% (inactive)
9,COc1ccc(Nc2ncc(F)c(N3CCOCC3)n2)cc1,-0.86% (inactive)
10,Cn1ccc(=NC=C(C#N)C#N)c2ccccc21,27.8% (inactive)
11,O=C(O)c1ccc2c(=O)n3c(nc2c1)/C(=C/c1ccc(Cl)c([N+](=O)[O-])c1)CC3,0.52% (inactive)
12,COC(=O)[C@H](Cc1ccccc1)NC(=O)[C@@H]1C[C@H]1[C@@H](NC(=O)OCc1ccccc1)c1ccccc1,29.7% (active)
13,COc1ccc(CSc2nc(N3CCOCC3)c3c(c2C#N)CC(C)(C)OC3)cc1,19% (inactive)
14,CSc1ccc(C#N)cc1NC(=O)c1ccc(Cl)cc1,2.18% (inactive)
15,O=C(O)CN1C(=O)CC(Cc2ccccc2)C1=O (configuration not stated),-3.51% (inactive)
16,CCOC(=O)C1(Cc2ccccc2C(F)(F)F)CCN(C(=O)c2cc(C)n(C)n2)CC1,5.76% (inactive)
17,N#Cc1c(-c2cccs2)nc(SCC(=O)c2ccc(Br)cc2)[nH]c1=O,39.6% (active)
18,NC(=O)COc1ccc(C23CC4CC(CC(C4)C2)C3)cc1,-2.25% (inactive)
19,CN(c1ccccc1)S(=O)(=O)c1ccc(NC(=O)COc2ccccc2)cc1,-6.55% (inactive)

row,Structure (SMILES),inhibition
1,O=C(COC(=O)/C=C/c1cn(-c2ccccc2)nc1-c1cccnc1)Nc1ccc(Cl)cc1Cl,11.1% (inactive)
2,CC(C(=O)O)n1cnc2sc3c(c2c1=O)CCCC3 (configuration not stated),-7.65% (inactive)
3,CCCC(C(=O)n1nc(C)cc1C)C(NS(=O)(=O)c1ccc(C)cc1)c1ccccc1 (configuration not stated),34.4% (active)
4,Cc1ccc(OCC(=O)Nc2ccc(N3CCN(C(=O)c4ccco4)CC3)cc2)c(C)c1,12.1% (inactive)
5,Cc1ccc(SC(C)C(=O)NCc2ccc(F)cc2)cc1 (configuration not stated),-3.51% (inactive)
6,CC(CNc1ccc([N+](=O)[O-])c2cccnc12)Nc1c([N+](=O)[O-])cc(C(F)(F)F)cc1[N+](=O)[O-] (configuration not stated),7.59% (inactive)
7,CCOC(=O)C1=CN(Cc2ccc(Br)cc2)S(=O)(=O)NC1C (configuration not stated),1.79% (inactive)
8,CC(OC(=O)CCCc1c[nH]c2ccccc12)C(=O)Nc1ccc(S(N)(=O)=O)cc1 (configuration not stated),-3.17% (inactive)
9,COC(=O)C1=C(C)N(C)C(=O)NC1c1ccc([N+](=O)[O-])o1 (configuration not stated),-8.39% (inactive)
10,Cc1cccc(CS(=O)(=O)c2ncc(Cl)c(C(=O)Nc3ccc(F)cc3)n2)c1,12.4% (inactive)
11,COc1ccc(-c2ccc(CCC(=O)O)n2-c2ccc(O)cc2)cc1,1% (inactive)
12,COc1ccc(CCNC(=O)c2c(C)nn(-c3ccccc3)c2Cl)cc1,13.4% (inactive)
13,CC(CC(=O)C1C(C)C=CCC1(C)C)NNC(N)=O (configuration not stated),0.06% (inactive)
14,Cc1ccc(NC(=O)c2c(NC(=O)CCC(=O)O)sc3c2CCCCC3)cc1,32% (active)
15,COc1ccccc1-c1n[nH]c2c1[C@H](C)CC[C@H]2C(C)C,10% (inactive)
16,CCCCn1nc(C(=O)N2CCc3ccccc32)c2ccccc2c1=O,9.32% (inactive)
17,CCC1(C)Cc2c(sc3[nH]c(=S)n(Cc4ccccc4)c(=O)c23)CO1 (configuration not stated),3.15% (inactive)
18,N#CC1=C(N)Oc2[nH]c(=S)[nH]c(=O)c2C12C(=O)Nc1ccccc12 (configuration not stated),-0.32% (inactive)
19,COc1ccc(CCNC(=O)c2cnc(Cl)c(Cl)c2)cc1,29.6% (active)
